Results from the M2OR odorant receptor database.

What was measured:
Conditions in all cases: stereoisomer not certain
[1] = target: T1, UniProt A2ATE5
T1 sequence (whole entry): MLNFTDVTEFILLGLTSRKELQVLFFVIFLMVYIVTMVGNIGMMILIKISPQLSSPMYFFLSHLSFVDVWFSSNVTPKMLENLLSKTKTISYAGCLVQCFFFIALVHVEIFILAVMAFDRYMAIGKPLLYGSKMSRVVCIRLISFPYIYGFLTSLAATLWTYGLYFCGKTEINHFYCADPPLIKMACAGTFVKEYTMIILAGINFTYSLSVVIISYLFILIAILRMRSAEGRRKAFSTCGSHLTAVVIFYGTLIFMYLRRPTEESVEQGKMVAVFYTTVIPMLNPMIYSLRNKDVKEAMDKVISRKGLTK
Summary of the method: (§1)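 Each receptor–molecule pair is labelled responsive or non-responsive (inactive) according to whether the original authors judged the measured signal statistically different from baseline. The data were taken from the main text and supplementary material of published papers and checked for typos and inconsistencies. Assay methods differed by source, with transient luciferase assays in mammalian cell lines being common.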

[2] = target: T2, UniProt A2AVB0
T2 sequence (whole entry): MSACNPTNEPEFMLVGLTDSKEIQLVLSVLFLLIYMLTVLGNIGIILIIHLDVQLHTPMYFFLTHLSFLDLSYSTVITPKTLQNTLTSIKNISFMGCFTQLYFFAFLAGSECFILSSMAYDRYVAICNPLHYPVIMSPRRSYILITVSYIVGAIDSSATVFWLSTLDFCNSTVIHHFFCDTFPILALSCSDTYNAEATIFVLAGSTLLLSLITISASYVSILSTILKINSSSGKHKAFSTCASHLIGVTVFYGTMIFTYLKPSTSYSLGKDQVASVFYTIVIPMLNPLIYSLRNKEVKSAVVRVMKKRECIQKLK
Summary of the method: as §1

[3] = target: T3, UniProt A2AVB5
T3 sequence (whole entry): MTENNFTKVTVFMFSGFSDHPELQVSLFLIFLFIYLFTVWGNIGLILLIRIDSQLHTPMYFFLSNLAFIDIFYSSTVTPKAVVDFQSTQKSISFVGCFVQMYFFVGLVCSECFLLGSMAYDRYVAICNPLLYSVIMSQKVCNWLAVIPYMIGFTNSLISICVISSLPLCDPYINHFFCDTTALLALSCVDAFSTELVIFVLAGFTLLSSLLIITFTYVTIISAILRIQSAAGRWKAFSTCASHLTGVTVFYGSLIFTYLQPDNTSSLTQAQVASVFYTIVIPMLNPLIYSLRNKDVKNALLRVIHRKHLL
Summary of the method: as §1

[4] = target: T4, UniProt B2RVX8
T4 sequence (whole entry): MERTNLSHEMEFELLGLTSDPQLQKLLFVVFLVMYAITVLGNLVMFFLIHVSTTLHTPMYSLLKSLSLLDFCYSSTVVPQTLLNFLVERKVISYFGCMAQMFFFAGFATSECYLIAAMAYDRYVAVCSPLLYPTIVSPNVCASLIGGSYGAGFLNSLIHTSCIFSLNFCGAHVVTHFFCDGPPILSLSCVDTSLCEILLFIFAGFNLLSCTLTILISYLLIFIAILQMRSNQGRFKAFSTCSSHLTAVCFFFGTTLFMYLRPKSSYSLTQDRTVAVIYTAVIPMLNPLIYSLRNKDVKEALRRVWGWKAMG
Summary of the method: as §1

[5] = target: T5, UniProt E9PVX1
T5 sequence (whole entry): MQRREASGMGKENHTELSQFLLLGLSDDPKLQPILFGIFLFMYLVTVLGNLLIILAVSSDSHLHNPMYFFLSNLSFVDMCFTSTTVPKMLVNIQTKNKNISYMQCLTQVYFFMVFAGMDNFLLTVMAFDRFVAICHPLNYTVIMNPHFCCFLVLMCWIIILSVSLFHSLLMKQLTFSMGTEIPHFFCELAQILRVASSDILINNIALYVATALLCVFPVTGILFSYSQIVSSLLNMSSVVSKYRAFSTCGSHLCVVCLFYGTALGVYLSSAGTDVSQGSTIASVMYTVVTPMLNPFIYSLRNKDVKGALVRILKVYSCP
Summary of the method: as §1

[6] = target: T6, UniProt E9PX47
T6 sequence (whole entry): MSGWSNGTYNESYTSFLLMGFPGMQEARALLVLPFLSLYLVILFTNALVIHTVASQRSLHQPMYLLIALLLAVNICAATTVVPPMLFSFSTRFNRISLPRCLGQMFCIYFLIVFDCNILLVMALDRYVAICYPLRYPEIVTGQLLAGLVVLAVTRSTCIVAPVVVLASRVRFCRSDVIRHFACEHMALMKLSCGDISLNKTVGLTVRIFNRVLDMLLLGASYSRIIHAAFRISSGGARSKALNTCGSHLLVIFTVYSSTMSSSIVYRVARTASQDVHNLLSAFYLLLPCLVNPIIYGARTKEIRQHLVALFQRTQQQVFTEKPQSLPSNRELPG
Summary of the method: as §1

[7] = system: Q8VF87 L210I
Summary of the method: as §1

[8] = system: Q8VF87 V108T E162D V184F I202L L210I A279V
Summary of the method: as §1

[9] = system: Q8VF87 V108T E162D V184F I202L L210I
Summary of the method: as §1

[10] = system: Q8VF87 V108T E162D V184F I202L
Summary of the method: as §1

[11] = system: Q8VF87 V108T E162D V184F
Summary of the method: as §1

[12] = system: Q8VF87 V108T E162D
Summary of the method: as §1

[13] = system: Q8VF87 V108T
Summary of the method: as §1

[14] = system: Q8VF87 V184F
Summary of the method: as §1

Measured: odorant receptor agonist call;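 note: active if original authors judged signal statistically different from baseline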

CCOC(=O)C(C)C
inactive: [1] | [2] | [3] | [4] | [5]

CCCCCC(=O)CC
inactive: [1] | [2] | [3] | [4] | [5]

CCC(=O)O
inactive: [1] | [2] | [3] | [4] | [5]

CCCCCOC(=O)CCCCC
inactive: [1] | [2] | [3] | [4] | [5]

CCCCOC=O
inactive: [1] | [2] | [3] | [4] | [5]

CC12CCC(CC1=O)C2(C)C (stereo not drawn)
inactive: [1] | [2] | [3] | [4] | [5]

CCCCCCCCC(=O)O
inactive: [1] | [2] | [3] | [4] | [5] | [6]

CCCCCCO
inactive: [1] | [2] | [3] | [4] | [5] | [6]

CCC(S)C(C)CO (stereo not drawn)
inactive: [7] | [8] | [9] | [10] | [11] | [12] | [13] | [14]

CCC(=O)C(=O)CC
inactive: [1] | [2] | [3] | [4] | [5]

c1ccccc1
inactive: [1] | [2] | [3] | [4] | [5]

CCCCCCCCCS
inactive: [1] | [2] | [3] | [4] | [5]

CCCCCCCCO
inactive: [1] | [2] | [3] | [4] | [5] | [6]

CCCCCCCCS
inactive: [1] | [2] | [3] | [4] | [5]

CC(=O)Oc1ccccc1
inactive: [1] | [2] | [3] | [4] | [5]

CCCCCCCCCC(=O)[O-].[H+]
inactive: [1] | [2] | [3] | [4] | [5] | [6]

CCCC(=O)C(C)=O
inactive: [1] | [2] | [3] | [4] | [5]

CC1CC=CCCCCCCCCCC(=O)C1 (stereo not drawn)
inactive: [1] | [2] | [5]

O=C(O)CCCCCCCCC(=O)O
inactive: [1] | [2] | [5]
